The nature of data set [1]: Oral bioavailability in mouse at 5 mg/kg. Particulars: in vivo. Format: ADME, organism-based. The procedure, abridged: (§1)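 Mouse pharmacokinetics. Oral dosing at 5 or 30 mg/kg as a suspension in HPMC K100 0.5%/Tween 80 0.1% in pH 7 buffer. AUC is measured in blood. Bioavailability is taken against an iv dose of 1 mg/kg.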
Data set [2] can be described thus: Clearance in mouse at 1 mg/kg, iv. It is filed as ADME, organism-based. On the set-up: dose 1 mg/kg, route intravenous. Particulars: in vivo. In a few lines: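 Mouse iv pharmacokinetics. 1 mg/kg given as a solution in DMSO/hydroxypropyl-β-cyclodextrin 20% in pH 7 buffer (5:95). Blood clearance is determined.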
Data set [3] is described as follows: AUC in mouse at 5 mg/kg, po. Particulars: blood. It is filed as ADME, organism-based, Plasma. On the set-up: dose 5 mg/kg, route oral. The procedure, abridged: as §1
A short description of data set [4]: Plasma protein binding in mouse. Format: ADME, cell-free. Particulars: read-out: PPB (converted).
Data set [5] in a line: Solubility of the compound. It is filed as physicochemical. In a few lines:
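Solubility is the soluble fraction of the oral formulation (HPMC K100 0.5%/Tween 80 0.1% in pH 7 buffer) made by ball milling from solid powder. The maximum is […].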

The nature of data set [6]: Permeability of the compound by PAMPA. It is filed as ADME. Particulars: read-out: permeability. The procedure, abridged:
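Passive permeability is measured by parallel artificial membrane permeability assay (PAMPA).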

The target of data set [7] is AMP-activated protein kinase (AMPK) alpha-1/beta-1/gamma-1 (Homo sapiens) (UniProt P54619+Q9Y478+Q13131). Nature of the data set: Activation of human recombinant AMPK alpha1beta1gamma1 by FRET assay. Format: protein-complex assay. In a few lines:
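Activation of the α1β1γ1 heterotrimer, reported as pEC200 = −log(concentration giving a 2-fold increase in AMPK activity). Values are means of at least 2 independent experiments.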

Data set [8] concerns Blood. Nature of the data set: Ratio of AUC in mouse blood in presence of P-gp inhibitor GF120918 to AUC in mouse blood at 5 mg/kg, po. Format: ADME, organism-based. More on the design: dose 5 mg/kg, route oral. Particulars: in vivo. The procedure, abridged:
(§2)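 Mice are dosed orally (5 or 30 mg/kg) as a suspension in HPMC K100 0.5%/Tween 80 0.1% in pH 7 buffer, alone or co-administered with the P-gp inhibitor GF120918 at 30 mg/kg. Mean blood AUC with the inhibitor is compared with AUC without it.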

In data set [9] the test system is Mus musculus. Nature of the data set: Antidiabetic activity in ob/ob mouse assessed as reduction in blood glucose level at 100 mg/kg, po bid for 5 days in presence of P-gp inhibitor GF120918 relative to control. Format: functional. On the set-up: scale not given: the % may be the effect or the level left. The procedure, abridged:
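ob/ob mice receive chronic oral treatment at 100 mg/kg co-administered with the P-gp inhibitor. The blood glucose reduction is assessed against control.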

The target in data set [10] is AMPK alpha2/beta2/gamma3 (Homo sapiens) (UniProt P54646+O43741+Q9UGI9). Kind of data set: Activation of human recombinant AMPK alpha2beta2gamma3. Format: protein-complex assay.
Sequence of AMPK alpha2/beta2/gamma3 (Homo sapiens) (O43741 whole entry, looked up): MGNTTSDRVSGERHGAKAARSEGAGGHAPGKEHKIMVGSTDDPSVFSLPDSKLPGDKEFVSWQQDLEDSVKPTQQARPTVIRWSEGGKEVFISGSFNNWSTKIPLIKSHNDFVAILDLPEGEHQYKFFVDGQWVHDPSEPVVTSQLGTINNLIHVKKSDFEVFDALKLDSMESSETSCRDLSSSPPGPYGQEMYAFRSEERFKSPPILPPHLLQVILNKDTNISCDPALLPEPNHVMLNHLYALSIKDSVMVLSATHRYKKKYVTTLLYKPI
Sequence of AMPK alpha2/beta2/gamma3 (Homo sapiens) (P54646 whole entry, looked up): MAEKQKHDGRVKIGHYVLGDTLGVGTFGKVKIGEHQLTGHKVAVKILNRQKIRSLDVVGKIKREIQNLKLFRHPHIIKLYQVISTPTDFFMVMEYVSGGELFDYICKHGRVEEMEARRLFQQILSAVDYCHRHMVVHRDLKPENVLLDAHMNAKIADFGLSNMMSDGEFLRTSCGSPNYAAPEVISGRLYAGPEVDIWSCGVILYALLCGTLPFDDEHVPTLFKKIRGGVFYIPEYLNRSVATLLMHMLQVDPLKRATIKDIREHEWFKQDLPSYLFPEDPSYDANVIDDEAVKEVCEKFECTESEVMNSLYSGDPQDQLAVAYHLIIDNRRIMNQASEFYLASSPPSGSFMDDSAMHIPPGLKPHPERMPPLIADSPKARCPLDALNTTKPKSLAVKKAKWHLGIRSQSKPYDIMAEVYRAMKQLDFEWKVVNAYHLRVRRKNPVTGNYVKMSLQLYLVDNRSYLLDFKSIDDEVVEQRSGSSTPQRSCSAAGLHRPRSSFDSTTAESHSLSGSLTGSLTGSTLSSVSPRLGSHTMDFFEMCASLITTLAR
Sequence of AMPK alpha2/beta2/gamma3 (Homo sapiens) (Q9UGI9 whole entry, looked up): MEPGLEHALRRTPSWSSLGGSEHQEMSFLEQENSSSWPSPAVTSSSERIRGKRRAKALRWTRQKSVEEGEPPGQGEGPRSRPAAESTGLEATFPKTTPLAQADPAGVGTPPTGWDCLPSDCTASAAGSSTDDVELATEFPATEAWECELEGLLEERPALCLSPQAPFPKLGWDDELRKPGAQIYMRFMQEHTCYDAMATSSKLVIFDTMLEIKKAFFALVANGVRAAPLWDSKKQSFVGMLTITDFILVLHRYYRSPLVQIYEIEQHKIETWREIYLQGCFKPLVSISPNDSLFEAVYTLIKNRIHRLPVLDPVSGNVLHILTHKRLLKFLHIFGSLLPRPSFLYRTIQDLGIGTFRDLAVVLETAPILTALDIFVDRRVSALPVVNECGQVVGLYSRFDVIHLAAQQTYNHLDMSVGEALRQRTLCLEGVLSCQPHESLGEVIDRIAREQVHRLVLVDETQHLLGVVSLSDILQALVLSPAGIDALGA
The target of data set [11] is AMPK alpha2/beta2/gamma1 (Homo sapiens) (UniProt P54646+O43741+P54619). Kind of data set: Activation of human recombinant AMPK alpha2beta2gamma1. Format: protein-complex assay.
Sequence of AMPK alpha2/beta2/gamma1 (Homo sapiens) (O43741 whole entry, looked up): as the sequence (O43741 whole entry, looked up) above
Sequence of AMPK alpha2/beta2/gamma1 (Homo sapiens) (P54619 whole entry, looked up): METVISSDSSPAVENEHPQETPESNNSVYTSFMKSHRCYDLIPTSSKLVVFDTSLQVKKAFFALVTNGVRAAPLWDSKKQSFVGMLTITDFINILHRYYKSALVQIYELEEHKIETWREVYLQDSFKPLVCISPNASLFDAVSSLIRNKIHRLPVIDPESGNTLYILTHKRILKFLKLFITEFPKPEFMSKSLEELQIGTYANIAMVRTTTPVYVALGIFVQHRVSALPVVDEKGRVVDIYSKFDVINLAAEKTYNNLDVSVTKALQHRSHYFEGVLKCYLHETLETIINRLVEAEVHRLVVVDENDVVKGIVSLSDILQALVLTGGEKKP
Sequence of AMPK alpha2/beta2/gamma1 (Homo sapiens) (P54646 whole entry, looked up): as the sequence (P54646 whole entry, looked up) above
Data set [12] has as its target AMPK alpha1/beta2/gamma1 (Homo sapiens) (UniProt O43741+P54619+Q13131). Kind of data set: Activation of human recombinant AMPK alpha1beta2gamma1. Format: protein-complex assay.
For data set [13], the target named is AMPK alpha2/beta1/gamma1 (Homo sapiens) (UniProt P54646+P54619+Q9Y478). Nature of the data set: Activation of human recombinant AMPK alpha2beta1gamma1. Format: protein-complex assay.
Sequence of AMPK alpha2/beta1/gamma1 (Homo sapiens) (P54619 whole entry partner): as the sequence (P54619 whole entry, looked up) above
Sequence of AMPK alpha2/beta1/gamma1 (Homo sapiens) (P54646 whole entry): as the sequence (P54646 whole entry, looked up) above
Sequence of AMPK alpha2/beta1/gamma1 (Homo sapiens) (Q9Y478 2-270 partner limits assumed): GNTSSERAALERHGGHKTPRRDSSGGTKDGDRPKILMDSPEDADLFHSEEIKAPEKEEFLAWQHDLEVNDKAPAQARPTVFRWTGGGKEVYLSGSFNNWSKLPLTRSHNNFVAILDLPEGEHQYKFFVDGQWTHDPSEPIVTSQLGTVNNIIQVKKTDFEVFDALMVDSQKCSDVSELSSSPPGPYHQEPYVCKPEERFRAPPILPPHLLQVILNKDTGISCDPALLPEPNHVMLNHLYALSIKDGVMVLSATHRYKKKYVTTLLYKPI
Data set [14] addresses AMPK alpha1/beta1/gamma3 (Homo sapiens) (UniProt Q9Y478+Q13131+Q9UGI9). Nature of the data set: Activation of human recombinant AMPK alpha1beta1gamma3. It is filed as protein-complex assay.
The target in data set [15] is AMPK alpha1/beta1/gamma2 (Homo sapiens) (UniProt Q9UGJ0+Q9Y478+Q13131). Nature of the data set: Activation of human recombinant AMPK alpha1beta1gamma2. Format: protein-complex assay.
Sequence of AMPK alpha1/beta1/gamma2 (Homo sapiens) (Q13131 whole entry partner): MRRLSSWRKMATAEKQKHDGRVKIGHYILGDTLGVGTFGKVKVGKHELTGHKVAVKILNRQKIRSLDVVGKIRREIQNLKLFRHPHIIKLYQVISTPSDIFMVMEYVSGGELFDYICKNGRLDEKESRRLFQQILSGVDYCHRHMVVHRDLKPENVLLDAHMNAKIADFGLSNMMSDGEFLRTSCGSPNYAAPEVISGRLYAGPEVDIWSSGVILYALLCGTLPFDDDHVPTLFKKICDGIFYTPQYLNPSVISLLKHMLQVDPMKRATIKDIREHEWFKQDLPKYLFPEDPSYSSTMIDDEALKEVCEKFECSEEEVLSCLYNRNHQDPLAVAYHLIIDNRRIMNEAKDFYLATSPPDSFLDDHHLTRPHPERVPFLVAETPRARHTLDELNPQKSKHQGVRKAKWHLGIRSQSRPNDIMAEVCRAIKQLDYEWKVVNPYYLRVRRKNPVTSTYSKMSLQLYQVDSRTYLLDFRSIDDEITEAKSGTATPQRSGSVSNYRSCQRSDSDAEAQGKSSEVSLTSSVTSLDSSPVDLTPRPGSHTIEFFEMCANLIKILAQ
Sequence of AMPK alpha1/beta1/gamma2 (Homo sapiens) (Q9UGJ0 whole entry): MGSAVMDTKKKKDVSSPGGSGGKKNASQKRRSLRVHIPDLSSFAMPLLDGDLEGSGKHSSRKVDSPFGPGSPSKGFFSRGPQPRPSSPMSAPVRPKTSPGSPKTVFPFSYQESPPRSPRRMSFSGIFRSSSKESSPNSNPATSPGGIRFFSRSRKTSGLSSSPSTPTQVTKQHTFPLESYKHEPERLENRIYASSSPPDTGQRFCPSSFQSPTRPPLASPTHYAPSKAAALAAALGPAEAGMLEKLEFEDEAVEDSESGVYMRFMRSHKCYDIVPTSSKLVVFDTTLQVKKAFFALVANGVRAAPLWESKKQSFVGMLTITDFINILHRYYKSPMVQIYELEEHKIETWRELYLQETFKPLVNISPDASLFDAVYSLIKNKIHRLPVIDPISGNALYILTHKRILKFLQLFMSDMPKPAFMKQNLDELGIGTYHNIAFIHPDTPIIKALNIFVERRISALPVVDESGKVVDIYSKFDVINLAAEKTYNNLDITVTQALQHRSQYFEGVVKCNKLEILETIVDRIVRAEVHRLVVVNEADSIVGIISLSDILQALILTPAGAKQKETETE
Sequence of AMPK alpha1/beta1/gamma2 (Homo sapiens) (Q9Y478 2-270 partner limits assumed): as the sequence (Q9Y478 2-270 partner limits assumed) above
Data set [16] can be described thus: Dissociation constant, pKa of the compound. It is filed as physicochemical.
For data set [17], the system named is Blood. Kind of data set: Ratio of AUC in mouse blood in presence of P-gp inhibitor GF120918 to AUC in mouse blood at 30 mg/kg, po. It is filed as ADME, organism-based. More on the design: dose 30 mg/kg, route oral. Particulars: in vivo. In a few lines:
as §2

The test system of data set [18] is Mus musculus. Nature of the data set: Antidiabetic activity in ob/ob mouse assessed as reduction in blood glucose level at 10 mg/kg, po bid for 5 days measured 12 hrs after last dose relative to control. It is filed as functional. On the set-up: scale not given: the % may be the effect or the level left. The procedure, abridged: (§3)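 ob/ob mice are gavaged bid for 5 days at 10 or 30 mg/kg without P-gp inhibitor. Blood glucose is measured 12 h after the last gavage and compared with control.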

Data set [19] relates to Mus musculus. Nature of the data set: Antidiabetic activity in ob/ob mouse assessed as reduction in blood glucose level at 30 mg/kg, po bid for 5 days measured 12 hrs after last dose relative to control. More on the design: scale not given: the % may be the effect or the level left. Format: functional. The procedure, abridged:
as §3

Data set [20] is described as follows: Oral bioavailability in mouse at 30 mg/kg. It is filed as ADME, organism-based. Particulars: in vivo. The procedure, abridged:
as §1

Data set [21] is described as follows: AUC in mouse at 30 mg/kg, po. It is filed as ADME, organism-based, Plasma. More on the design: dose 30 mg/kg, route oral. Particulars: blood. The procedure, abridged: as §1

Converted amounts (≈) assume the structure as drawn. The source made the active and inactive calls. No cut-off for these calls is given here. Bounds are passed on as bounds.

Sequence of AMP-activated protein kinase (AMPK) alpha-1/beta-1/gamma-1 (Homo sapiens) (P54619 whole entry): as the sequence (P54619 whole entry, looked up) above
Sequence of AMP-activated protein kinase (AMPK) alpha-1/beta-1/gamma-1 (Homo sapiens) (Q13131 whole entry partner): as the sequence (Q13131 whole entry partner) above
Sequence of AMP-activated protein kinase (AMPK) alpha-1/beta-1/gamma-1 (Homo sapiens) (Q9Y478 2-270 partner limits assumed): as the sequence (Q9Y478 2-270 partner limits assumed) above
Sequence of AMPK alpha1/beta2/gamma1 (Homo sapiens) (O43741 whole entry, looked up): as the sequence (O43741 whole entry, looked up) above
Sequence of AMPK alpha1/beta2/gamma1 (Homo sapiens) (P54619 whole entry, looked up): as the sequence (P54619 whole entry, looked up) above
Sequence of AMPK alpha1/beta2/gamma1 (Homo sapiens) (Q13131 whole entry, looked up): as the sequence (Q13131 whole entry partner) above
Sequence of AMPK alpha1/beta1/gamma3 (Homo sapiens) (Q13131 whole entry partner): as above
Sequence of AMPK alpha1/beta1/gamma3 (Homo sapiens) (Q9UGI9 whole entry partner): as the sequence (Q9UGI9 whole entry, looked up) above
Sequence of AMPK alpha1/beta1/gamma3 (Homo sapiens) (Q9Y478 2-270 limits assumed): as the sequence (Q9Y478 2-270 partner limits assumed) above

The compound `COc1cccc(-c2ccc(-n3c(Cl)cc4[nH]c(=O)c(-c5cccc(C(=O)O)c5)c(O)c43)cc2)c1O` displayed a bioavailability in data set [1] of 0.5%. Further, the clearance in data set [2] was 1 mL/min/kg. The compound also returned an AUC in data set [3] of 403 ng·h/mL. Moreover, in data set [4], the fraction unbound was less than 0.001. In [5], this compound gave a solubility of 325 µg/mL (≈ 646 µM). The Papp in data set [6] is less than 0.06 ×10⁻⁶ cm/s. For the same compound, in [7], the pEC200 is 8.7.

Take `COc1cccc(-c2ccc(-n3ccc4[nH]c(=O)c(C#N)c(O)c43)cc2)c1`: the pEC200 in data set [7] stood at 5.3.

`COc1cccc(-c2ccc(-n3c(Cl)cc4[nH]c(=O)c(C#N)c(O)c43)cc2)c1O`: in the data set on Blood [8], the “Ratio AUC” value was 10. Moreover, the Activity in the data set on Mus musculus [9] amounted to 18%. Further, the results for the pEC200 in data set [10], in data set [11] and in data set [7] were 7.3, 7.3 and 9.2, respectively. Besides, the outcome in [12], in data set [13], in data set [14] and in [15] was Active. In addition, the bioavailability in data set [1] worked out at 3%. Further, the clearance in data set [2] worked out at 3 mL/min/kg. In data set [3], this compound returned an AUC of 892 ng·h/mL. Besides, the fraction unbound in data set [4] was less than 0.001. Further, the solubility in data set [5] amounted to 42.5 µg/mL (≈ 104 µM). Besides, the Papp in data set [6] is less than 0.3 ×10⁻⁶ cm/s.

Compound `CCc1ccc(-n2c(Cl)cc3[nH]c(=O)c(-c4ccccc4)c(O)c32)cc1` came in with a pKa in data set [16] of 6. In data set [1], this compound registered a bioavailability of 50%. In [2], this compound came in with a clearance of 12 mL/min/kg. In data set [3], this compound returned an AUC of 3410 ng·h/mL. Besides, in data set [4], the fraction unbound was 0.002. Besides, in [5], the concentration in solution (solubility) came to 20 µg/mL (≈ 54.8 µM). Further, the Papp in data set [6] turned out to be 15 ×10⁻⁶ cm/s. Also, the pEC200 in data set [7] turned out to be 6.3.

With `COc1cccc(-c2ccc(-n3ccc4[nH]c(=O)c(C#N)c(O)c43)cc2)c1O`, in data set [1], the bioavailability is less than 1%. In data set [2], this compound gave a clearance of 2.4 mL/min/kg. Moreover, the AUC in data set [3] turned out to be 70 ng·h/mL. Further, the fraction unbound in [4] was 0.007. The solubility in [5] is 500 µg/mL (≈ 1340 µM). Also, in data set [6], the Papp is less than 0.04 ×10⁻⁶ cm/s. Further, in data set [7], the pEC200 was found to be 8.

As to `COc1ccccc1-c1ccc(-n2ccc3[nH]c(=O)c(C#N)c(O)c32)cc1`, in data set [7], the pEC200 was determined as 5.5.

Turning to `N#Cc1c(O)c2c(cc(Cl)n2-c2ccc(-c3ccsc3)cc2)[nH]c1=O`, in the data set on Mus musculus [9], the Activity worked out at 17%. In data set [11], the result was Active. Further, the pKa in [16] is less than 2. The same compound registered a bioavailability in data set [1] of 21%. In data set [2], this compound returned a clearance of 0.9 mL/min/kg. The same compound gave an AUC in data set [3] of 19500 ng·h/mL. For the same compound, in data set [4], the fraction unbound is less than 0.001. Also, the concentration in solution in [5] (solubility) was 186 µg/mL (≈ 506 µM). Further, the Papp in data set [6] is less than 0.07 ×10⁻⁶ cm/s. Moreover, the pEC200 in data set [7] was found to be 8.1.

With `COc1cccc(-c2ccc(-n3c(Cl)cc4[nH]c(=O)c(-c5ccccc5)c(O)c43)cc2)c1O`, the “Ratio AUC” value in the data set with Blood [17] is 2. Besides, the Activity with Mus musculus [18] amounted to 13%; in the data set with Mus musculus [19], 17%. Besides, in [11], the result was Active. In data set [1], this compound gave a bioavailability of 15%. For the same compound, the clearance in data set [2] was determined as 0.3 mL/min/kg. Moreover, the AUC in data set [3] came out at 41300 ng·h/mL. Further, the fraction unbound in [4] was less than 0.001. The same compound registered a solubility in [5] of 25 µg/mL (≈ 54.5 µM). Further, the Papp in data set [6] stood at 11 ×10⁻⁶ cm/s. Besides, the pEC200 in [7] is 7.6.

`N#Cc1c(O)c2c(ccn2-c2ccc(-c3ccccc3O)cc2)[nH]c1=O`: the bioavailability in data set [20] is 10%. The same compound came in with a clearance in data set [2] of 34 mL/min/kg. The AUC in [21] was 1490 ng·h/mL. Further, the pEC200 in data set [7] was 7.8.

In [5], `COc1ccc(-c2ccc(-n3ccc4[nH]c(=O)c(C#N)c(O)c43)cc2)cc1` came in with a solubility of 59 µg/mL (≈ 165 µM). Further, the Papp in [6] is less than 0.08 ×10⁻⁶ cm/s. Further, the pEC200 in [7] turned out to be 6.8.

In data set [1], `N#Cc1c(O)c2c(-c3ccc(-c4ccccc4O)cc3)csc2[nH]c1=O` came in with a bioavailability of 2%. This compound also yielded a clearance in data set [2] of 24 mL/min/kg. The same compound yielded an AUC in data set [3] of 80 ng·h/mL. In addition, the fraction unbound in data set [4] is 0.013. The solubility in data set [5] is 500 µg/mL (≈ 1390 µM). Also, in data set [6], the Papp was less than 0.3 ×10⁻⁶ cm/s. The pEC200 in [7] amounted to 8.5.

With `Cc1ccc(-c2ccc(-n3c(Cl)cc4[nH]c(=O)c(C#N)c(O)c43)cc2)cc1`, the pEC200 in data set [10] was 5.5; in [11], 5.5; in [12] it was less than 4.5; in [7] it was 7.5. For the same compound, in [1], the bioavailability was 14%. Moreover, in data set [2], the clearance came out at 0.7 mL/min/kg. In addition, the AUC in data set [3] was determined as 17000 ng·h/mL. For the same compound, in [4], the fraction unbound is less than 0.001. For the same compound, the concentration in solution in [5] (solubility) came to 129 µg/mL (≈ 343 µM). The Papp in data set [6] came to 0.48 ×10⁻⁶ cm/s.

For the origin of these results see ChEMBL document CHEMBL2406937, “Discovery of Pyridones As Oral AMPK Direct Activators” (ACS Med Chem Lett, 2013).
